Columns and labels:
MKN-45 [1] = assay: Antiproliferative activity against human MKN45 cells assessed as cell viability at 10 uM after 72 hrs by MTT assay relative to control; type: functional; details: MKN-45, 72 h, read-out: Activity
Method in brief: (§1)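 Single-concentration MTT screen. Log-phase cells in DMEM with 10% FCS were treated for 72 h in 96-well plates. After MTT and DMSO, absorbance was read at 570 nm. Viability was calculated relative to control as mean ± SD of three independent experiments.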

KB [2] = assay: Antiproliferative activity against human KB cells assessed as cell viability at 10 uM after 72 hrs by MTT assay relative to control; type: functional; details: read-out: Activity; method in brief: as §1
KB [3] = assay: Antiproliferative activity against human KB cells after 72 hrs by MTT assay; type: functional, cell-based
Method in brief: (§2)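 Cells grown in DMEM with 10% heat-inactivated FCS, penicillin and streptomycin, at 37°C in 5% CO₂, and used in log phase. Cells were seeded in 96-well plates and exposed to compound for 72 h. MTT was added, then DMSO, and OD was read at 570 nm. Survival rate was calculated and IC50 taken as 50% growth inhibition.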

[4] = Antiproliferative activity against human KBV cells after 72 hrs by MTT assay; type: functional, cell-based; method in brief: as §2
HeLa = assay: Antiproliferative activity against human HeLa cells after 72 hrs by MTT assay; type: functional, cell-based; method in brief: as §2
A549 = assay: Antiproliferative activity against human A549 cells after 72 hrs by MTT assay; type: functional, cell-based; details: A549, 72 h; method in brief: as §2
MKN-45 [5] = assay: Antiproliferative activity against human MKN45 cells after 72 hrs by MTT assay; type: functional, cell-based; details: MKN-45, 72 h; method in brief: as §2
BGC-823 = assay: Antiproliferative activity against human BGC823 cells after 72 hrs by MTT assay; type: functional, cell-based; details: BGC-823, 72 h; method in brief: as §2
AGS = assay: Antiproliferative activity against human AGS cells after 72 hrs by MTT assay; type: functional, cell-based; method in brief: as §2
MKN-45 [6] = assay: Cell cycle arrest in human MKN45 cells assessed as apoptotic cell accumulation at 10 uM after 24 hrs by propidium iodide staining based flow cytometry (reference value: 1.51%); type: functional
Method in brief: (§3)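 MKN45 cells were plated at 2×10⁵ cells/well in 6-well plates and exposed for 24 and 48 h. Cells were harvested, fixed and stained with propidium iodide (50 µg/mL). DNA content was read by FACScan flow cytometry for phase distribution. The sub-G0/G1 fraction was taken as apoptotic.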

MKN-45 [7] = assay: Cell cycle arrest in human MKN45 cells assessed as accumulation at G1-phase at 10 uM after 24 hrs by propidium iodide staining based flow cytometry (reference value: 67%); type: functional; method in brief: as §3
MKN-45 [8] = assay: Cell cycle arrest in human MKN45 cells assessed as accumulation at S-phase at 10 uM after 24 hrs by propidium iodide staining based flow cytometry (reference value: 15%); type: functional; method in brief: as §3
MKN-45 [9] = assay: Cell cycle arrest in human MKN45 cells assessed as accumulation at G2/M-phase at 10 uM after 24 hrs by propidium iodide staining based flow cytometry (reference value: 19%); type: functional; method in brief: as §3
MKN-45 [10] = assay: Cell cycle arrest in human MKN45 cells assessed as apoptotic cell accumulation at 10 uM after 48 hrs by propidium iodide staining based flow cytometry (reference value: 1.51%); type: functional; method in brief: as §3
MKN-45 [11] = assay: Cell cycle arrest in human MKN45 cells assessed as accumulation at G1-phase at 10 uM after 48 hrs by propidium iodide staining based flow cytometry (reference value: 67%); type: functional; method in brief: as §3
MKN-45 [12] = assay: Cell cycle arrest in human MKN45 cells assessed as accumulation at S-phase at 10 uM after 48 hrs by propidium iodide staining based flow cytometry (reference value: 15%); type: functional; method in brief: as §3
MKN-45 [13] = assay: Cell cycle arrest in human MKN45 cells assessed as accumulation at G2/M-phase at 10 uM after 48 hrs by propidium iodide staining based flow cytometry (reference value: 19%); type: functional; method in brief: as §3

Compound | viability at 10 µM (MKN-45 [1]) | viability at 10 µM (KB [2]) | other results
CC1(C)CC[C@]2(C(=O)OCc3ccccc3)CC[C@]3(C)C(=CC[C@@H]4[C@@]5(C)CC/C(=N\O)[C@@](C)(CO)[C@@H]5CC[C@]43C)[C@@H]2C1 | 64% | 76% | –
CC1(C)CC[C@]2(C(=O)OCc3ccccc3)CC[C@]3(C)C(=CC[C@@H]4[C@@]5(C)Cc6nccnc6[C@@](C)(COC(=O)c6ccccc6C(=O)OCCc6ccc(OCCO[N+](=O)[O-])cc6)[C@@H]5CC[C@]43C)[C@@H]2C1 | 84% | 55% | –
CC1(C)CC[C@]2(C(=O)OCc3ccccc3)CC[C@]3(C)C(=CC[C@@H]4[C@@]5(C)Cc6nccnc6[C@@](C)(COC(=O)CCCCCO[N+](=O)[O-])[C@@H]5CC[C@]43C)[C@@H]2C1 | 84% | 63% | –
CC1(C)CC[C@]2(C(=O)OCc3ccccc3)CC[C@]3(C)C(=CC[C@@H]4[C@@]5(C)CCC(=O)[C@@](C)(COC(=O)c6ccccc6C(=O)Nc6cccc(N)c6)[C@@H]5CC[C@]43C)[C@@H]2C1 | 93% | 62% | –
CC1(C)CC[C@]2(C(=O)OCc3ccccc3)CC[C@]3(C)C(=CC[C@@H]4[C@@]5(C)Cc6nccnc6[C@@](C)(COC(=O)c6ccccc6C(=O)Oc6ccc(CCO[N+](=O)[O-])cc6)[C@@H]5CC[C@]43C)[C@@H]2C1 | 78% | 49% | –
CC1(C)CC[C@]2(C(=O)OCc3ccccc3)CC[C@]3(C)C(=CC[C@@H]4[C@@]5(C)CCC(OC(=O)CCCCCO[N+](=O)[O-])[C@@](C)(COC(=O)CCCCCO[N+](=O)[O-])[C@@H]5CC[C@]43C)[C@@H]2C1 (stereo partly drawn) | 85% | 61% | –
CC1(C)CC[C@]2(C(=O)OCc3ccccc3)CC[C@]3(C)C(=CC[C@@H]4[C@@]5(C)CCC(=O)[C@@](C)(COC(=O)c6ccccc6C(=O)O)[C@@H]5CC[C@]43C)[C@@H]2C1 | 40% | 51% | –
CC1(C)CC[C@]2(C(=O)OCc3ccccc3)CC[C@]3(C)C(=CC[C@@H]4[C@@]5(C)CCC(=O)[C@@](C)(COC(=O)CCCCO[N+](=O)[O-])[C@@H]5CC[C@]43C)[C@@H]2C1 | 54% | 60% | –
CC1(C)CC[C@]2(C(=O)OCc3ccccc3)CC[C@]3(C)C(=CC[C@@H]4[C@@]5(C)Cc6nccnc6[C@@](C)(COC(=O)CCC(=O)Nc6ccccc6N)[C@@H]5CC[C@]43C)[C@@H]2C1 | 86% | 57% | –
CC1(C)CC[C@]2(C(=O)OCc3ccccc3)CC[C@]3(C)C(=CC[C@@H]4[C@@]5(C)CCC(=O)[C@@](C)(COC(=O)CCCCCO[N+](=O)[O-])[C@@H]5CC[C@]43C)[C@@H]2C1 | 75% | 50% | –
CC1(C)CC[C@]2(C(=O)OCc3ccccc3)CC[C@]3(C)C(=CC[C@@H]4[C@@]5(C)CCC(=O)[C@@](C)(COC(=O)CCC(=O)Nc6ccccc6N)[C@@H]5CC[C@]43C)[C@@H]2C1 | 99% | 50% | –
CC1(C)CC[C@]2(C(=O)OCc3ccccc3)CC[C@]3(C)C(=CC[C@@H]4[C@@]5(C)CCC(=O)[C@@](C)(COC(=O)c6ccccc6C(=O)OCCc6ccc(OCCO[N+](=O)[O-])cc6)[C@@H]5CC[C@]43C)[C@@H]2C1 | 89% | 67% | –
CC1(C)CC[C@]2(C(=O)OCc3ccccc3)CC[C@]3(C)C(=CC[C@@H]4[C@@]5(C)Cc6nccnc6[C@@](C)(COC(=O)CCC(=O)OCCc6ccc(OCCO[N+](=O)[O-])cc6)[C@@H]5CC[C@]43C)[C@@H]2C1 | 93% | 50% | –
CC1(C)CC[C@]2(C(=O)OCc3ccccc3)CC[C@]3(C)C(=CC[C@@H]4[C@@]5(C)CCC(=O)[C@@](C)(COC(=O)CCC(=O)Oc6ccc(CCO[N+](=O)[O-])cc6)[C@@H]5CC[C@]43C)[C@@H]2C1 | 100% | 53% | –
CC1(C)CC[C@]2(C(=O)OCc3ccccc3)CC[C@]3(C)C(=CC[C@@H]4[C@@]5(C)Cc6nccnc6[C@@](C)(COC(=O)CCCCO[N+](=O)[O-])[C@@H]5CC[C@]43C)[C@@H]2C1 | 89% | 59% | –
CC1(C)CC[C@]2(C(=O)OCc3ccccc3)CC[C@]3(C)C(=CC[C@@H]4[C@@]5(C)CCC(=O)[C@@](C)(COC(=O)c6ccccc6C(=O)Oc6ccc(CCO[N+](=O)[O-])cc6)[C@@H]5CC[C@]43C)[C@@H]2C1 | 78% | 86% | –
CC1(C)CC[C@]2(C(=O)OCc3ccccc3)CC[C@]3(C)C(=CC[C@@H]4[C@@]5(C)CCC(=O)[C@@](C)(COC(=O)CCC(=O)Nc6ccc(N)cc6)[C@@H]5CC[C@]43C)[C@@H]2C1 | 92% | 51% | –
CC1(C)CC[C@]2(C(=O)OCc3ccccc3)CC[C@]3(C)C(=CC[C@@H]4[C@@]5(C)Cc6nccnc6[C@@](C)(COC(=O)c6ccccc6C(=O)O)[C@@H]5CC[C@]43C)[C@@H]2C1 | 84% | 81% | –
CC1(C)CC[C@]2(C(=O)OCc3ccccc3)CC[C@]3(C)C(=CC[C@@H]4[C@@]5(C)CCC(=O)[C@@](C)(COC(=O)CCC(=O)OCCc6ccc(OCCO[N+](=O)[O-])cc6)[C@@H]5CC[C@]43C)[C@@H]2C1 | 93% | 76% | –
CC1(C)CC[C@]2(C(=O)OCc3ccccc3)CC[C@]3(C)C(=CC[C@@H]4[C@@]5(C)Cc6nccnc6[C@@](C)(COC(=O)CCC(=O)O)[C@@H]5CC[C@]43C)[C@@H]2C1 | 70% | 98% | –
CC1(C)CC[C@]2(C(=O)O)CC[C@]3(C)C(=CC[C@@H]4[C@@]5(C)CC[C@H](O)[C@@](C)(CO)[C@@H]5CC[C@]43C)[C@@H]2C1 [HEDERAGENIN] | 75% | 81% | IC50 (KB [3]): 54.4 µM; IC50 [4]: > 100 µM; IC50 (HeLa): 54 µM; IC50 (A549): > 100 µM; IC50 (MKN-45 [5]): 53.7 µM; IC50 (BGC-823): 52.1 µM; IC50 (AGS): 36.1 µM; Activity (MKN-45 [6]): 1.44%; Activity (MKN-45 [7]): 69%; Activity (MKN-45 [8]): 14%; Activity (MKN-45 [9]): 17%; Activity (MKN-45 [10]): 5.87%; Activity (MKN-45 [11]): 63%; Activity (MKN-45 [12]): 12%; Activity (MKN-45 [13]): 25%
CC1(C)CC[C@]2(C(=O)OCc3ccccc3)CC[C@]3(C)C(=CC[C@@H]4[C@@]5(C)Cc6nccnc6[C@@](C)(CO)[C@@H]5CC[C@]43C)[C@@H]2C1 | 77% | 75% | –
CC1(C)CC[C@]2(C(=O)OCc3ccccc3)CC[C@]3(C)C(=CC[C@@H]4[C@@]5(C)CCC(OC(=O)CCCCO[N+](=O)[O-])[C@@](C)(COC(=O)CCCCO[N+](=O)[O-])[C@@H]5CC[C@]43C)[C@@H]2C1 (stereo partly drawn) | 97% | 58% | –
CC1(C)CC[C@]2(C(=O)OCc3ccccc3)CC[C@]3(C)C(=CC[C@@H]4[C@@]5(C)Cc6nccnc6[C@@](C)(COC(=O)CCC(=O)Oc6ccc(CCO[N+](=O)[O-])cc6)[C@@H]5CC[C@]43C)[C@@H]2C1 | 100% | 69% | –

Reference: ChEMBL document CHEMBL4130512, “Design, synthesis and biological evaluation of novel α-hederagenin derivatives with anticancer activity” (Eur J Med Chem, 2017)
